Active and inactive are the calls of the source. The rule behind the calls is not given here.
Biological target: Mu-type opioid receptor (Homo sapiens, UniProt P35372)
Experiment: Displacement of [3H]-DAMGO from human MOR receptor expressed in HEK293T cell membrane assessed as inhibition constant incubated for 60 mins by MicroBeta scintillation counting method
Type: cell membranes
Conditions: not given
Outline: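 HEK293 cells stably expressing human MOR, grown in DMEM with 10% FBS and hygromycin B; membranes prepared from confluent cells. Binding buffer 50 mM Tris, 5 mM MgCl2, pH 7.4. Nonspecific binding with 10 μM naloxone. 60 min at RT, then GF/C filtration.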

Mu-type opioid receptor (Homo sapiens, UniProt P35372), sequence (P35372 whole entry): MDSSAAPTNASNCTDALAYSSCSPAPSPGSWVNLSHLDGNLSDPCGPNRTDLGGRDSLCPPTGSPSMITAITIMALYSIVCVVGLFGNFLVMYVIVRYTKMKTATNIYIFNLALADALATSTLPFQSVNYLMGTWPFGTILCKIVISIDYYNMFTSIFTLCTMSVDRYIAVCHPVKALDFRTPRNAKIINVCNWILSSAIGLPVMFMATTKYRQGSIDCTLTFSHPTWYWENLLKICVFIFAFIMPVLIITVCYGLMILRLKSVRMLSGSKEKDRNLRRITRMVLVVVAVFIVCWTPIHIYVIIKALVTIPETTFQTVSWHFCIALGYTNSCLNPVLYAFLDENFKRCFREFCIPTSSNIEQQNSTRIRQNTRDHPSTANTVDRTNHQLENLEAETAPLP

**Q.** How did the Ki turn out when `CN(C)C(=O)C(CCN1C[C@H](O)C[C@H]1C(=O)NCCCCN1CCN(c2cccc(Cl)c2Cl)CC1)(c1ccccc1)c1ccccc1` was run?
**A.** 564 nM

**Q.** For `CCCN(CCC(C(=O)N(C)C)(c1ccccc1)c1ccccc1)[C@@H]1C[C@H]1c1ccc(Cl)cc1` (relative stereo), which Ki is on record?
**A.** 31.2 nM

**Q.** `CCC1(CC)CC(OCCCNCc2cccc(C(F)(F)F)n2)(c2ccccn2)CCO1` (stereo unspecified) was tested. Which Ki did it give?
**A.** 2520 nM

**Q.** How did the Ki turn out when `CN(C)C(=O)C(CCN1C[C@H](F)C[C@H]1C(=O)NCCCCN1CCN(c2nsc3ccccc23)CC1)(c1ccccc1)c1ccccc1` was run?
**A.** 146 nM

**Q.** `Fc1cncc(CNCC[C@@]2(c3ccccn3)CCOC3(CCCC3)C2)c1` was tested. Which Ki did it give?
**A.** 54.7 nM

**Q.** With `CCc1cc(Cl)c(OC)c(N2CCN(Cc3cn(CCC(C(=O)N(C)C)(c4ccccc4)c4ccccc4)nn3)CC2)c1` as the compound, how does the Ki read?
**A.** 2380 nM

**Q.** With `FC(F)(F)c1cccc(N2CCN(CCC3(c4ccccn4)CCOCC3)CC2)n1` as the compound, how does the Ki read?
**A.** 1670 nM

**Q.** Which Ki does the source give for `CCc1cc(Cl)c(OC)c(N2CCN(C[C@@H]3C[C@@H](O)CN3CCC(C(=O)N(C)C)(c3ccccc3)c3ccccc3)CC2)c1` here?
**A.** 377 nM

**Q.** `FC(F)(F)c1cccc(N2CCN(CCC3(c4ccccn4)CCOC4(CCCC4)C3)CC2)n1` (stereo unspecified) was tested. Which Ki did it give?
**A.** 166 nM

Biological target: D(2) dopamine receptor (Homo sapiens, UniProt P14416)
Sequence (P14416 whole entry): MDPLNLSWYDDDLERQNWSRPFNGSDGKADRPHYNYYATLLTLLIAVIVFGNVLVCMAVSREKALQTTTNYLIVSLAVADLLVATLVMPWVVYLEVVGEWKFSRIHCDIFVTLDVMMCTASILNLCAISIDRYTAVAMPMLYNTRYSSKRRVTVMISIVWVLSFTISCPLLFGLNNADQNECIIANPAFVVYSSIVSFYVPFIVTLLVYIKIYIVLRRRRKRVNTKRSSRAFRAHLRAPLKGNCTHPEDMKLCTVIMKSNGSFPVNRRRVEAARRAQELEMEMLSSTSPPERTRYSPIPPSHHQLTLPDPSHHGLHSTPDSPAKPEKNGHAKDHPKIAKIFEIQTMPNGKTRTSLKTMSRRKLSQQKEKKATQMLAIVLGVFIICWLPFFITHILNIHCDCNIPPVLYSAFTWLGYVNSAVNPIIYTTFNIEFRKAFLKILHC
Experiment: Displacement of [3H]N-methylspiperone from human D2L receptor expressed in HEK293T cell membrane assessed as inhibition constant incubated for 60 mins by MicroBeta scintillation counting method
Type: cell membranes
Conditions: not given

**Q.** Which Ki does the source give for `CN(C)C(=O)C(CCN1C[C@H](F)C[C@H]1C(=O)NCCCCN1CCN(c2nsc3ccccc23)CC1)(c1ccccc1)c1ccccc1` here?
**A.** 322 nM

**Q.** Which Ki does the source give for `Fc1cncc(CNCC[C@@]2(c3ccccn3)CCOC3(CCCC3)C2)c1` here?
**A.** > 100000 nM

**Q.** How did the Ki turn out when `CCc1cc(Cl)c(OC)c(N2CCN(C[C@@H]3C[C@@H](O)CN3CCC(C(=O)N(C)C)(c3ccccc3)c3ccccc3)CC2)c1` was run?
**A.** 870 nM

**Q.** `FC(F)(F)c1cccc(N2CCN(CCC3(c4ccccn4)CCOC4(CCCC4)C3)CC2)n1` (stereo unspecified) was tested. Which Ki did it give?
**A.** 5430 nM

Biological target: T1, D(3) dopamine receptor (Homo sapiens, UniProt P35462)
T1 sequence (P35462 whole entry): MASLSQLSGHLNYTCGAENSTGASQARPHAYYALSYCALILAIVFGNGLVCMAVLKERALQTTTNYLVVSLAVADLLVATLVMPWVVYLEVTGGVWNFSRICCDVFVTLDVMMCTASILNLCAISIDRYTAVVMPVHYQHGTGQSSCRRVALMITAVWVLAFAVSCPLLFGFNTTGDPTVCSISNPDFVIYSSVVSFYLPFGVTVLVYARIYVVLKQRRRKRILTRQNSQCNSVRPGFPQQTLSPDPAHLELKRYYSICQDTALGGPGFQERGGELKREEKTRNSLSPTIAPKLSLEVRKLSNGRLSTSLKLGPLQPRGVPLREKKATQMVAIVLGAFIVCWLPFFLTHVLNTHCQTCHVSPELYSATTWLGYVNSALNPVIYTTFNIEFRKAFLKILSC
Experiment: Displacement of [3H]N-methylspiperone from human D3R receptor expressed in HEK293T cell membrane assessed as inhibition constant incubated for 60 mins by MicroBeta scintillation counting method
Type: cell membranes
Conditions: not given

**Q.** How did the Ki turn out when `CCC1(CC)CC(OCCCNCc2cccc(C(F)(F)F)n2)(c2ccccn2)CCO1` (stereo unspecified) was run?
**A.** 2700 nM

**Q.** How did the Ki turn out when `CN(C)C(=O)C(CCN1C[C@H](F)C[C@H]1C(=O)NCCCCN1CCN(c2nsc3ccccc23)CC1)(c1ccccc1)c1ccccc1` was run?
**A.** 53 nM

**Q.** With `Fc1cncc(CNCC[C@@]2(c3ccccn3)CCOC3(CCCC3)C2)c1` as the compound, how does the Ki read?
**A.** 85100 nM

**Q.** `CCc1cc(Cl)c(OC)c(N2CCN(C[C@@H]3C[C@@H](O)CN3CCC(C(=O)N(C)C)(c3ccccc3)c3ccccc3)CC2)c1` was tested. Which Ki did it give?
**A.** 111 nM

**Q.** How did the Ki turn out when `FC(F)(F)c1cccc(N2CCN(CCC3(c4ccccn4)CCOC4(CCCC4)C3)CC2)n1` (stereo unspecified) was run?
**A.** 734 nM

Biological target: Mu-type opioid receptor (Mus musculus) (UniProt P42866)
Sequence (P42866 whole entry, the tested form may be a part): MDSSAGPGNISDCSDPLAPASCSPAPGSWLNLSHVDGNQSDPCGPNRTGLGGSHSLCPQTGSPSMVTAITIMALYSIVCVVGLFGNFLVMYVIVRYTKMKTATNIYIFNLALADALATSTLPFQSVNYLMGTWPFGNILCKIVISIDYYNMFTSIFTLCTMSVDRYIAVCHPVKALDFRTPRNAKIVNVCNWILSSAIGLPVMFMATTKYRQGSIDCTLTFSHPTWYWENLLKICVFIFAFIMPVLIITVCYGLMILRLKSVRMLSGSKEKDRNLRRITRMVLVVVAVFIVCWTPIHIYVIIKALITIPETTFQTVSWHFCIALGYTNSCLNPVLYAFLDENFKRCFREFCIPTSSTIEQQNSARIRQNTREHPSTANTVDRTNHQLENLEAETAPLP
Experiment: Partial agonist activity at Rluc8 fused mouse MOR transfected in HEK293T cells assessed as Nb33 recruitment using coelenterazine as substrate incubated for 40 mins by BRET assay
Type: functional, cell-based
Conditions: not given
Outline: (§1)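 HEK293T cells transiently transfected with BRET sensors (DNA:PEI 1:6), plated into poly-D-lysine plates and assayed 48 h post-transfection. Cells washed and held in D-PBS 30 min at 37 °C. Coelenterazine h 5 μM final; ligands 10 μM to 0.01 nM. At least three independent experiments in duplicate.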

**Q.** Which Activity does the source give for `CN(C)C(=O)C(CCN1C[C@H](F)C[C@H]1C(=O)NCCCCN1CCN(c2nsc3ccccc23)CC1)(c1ccccc1)c1ccccc1` here?
**A.** inactive

**Q.** `CCc1cc(Cl)c(OC)c(N2CCN(C[C@@H]3C[C@@H](O)CN3CCC(C(=O)N(C)C)(c3ccccc3)c3ccccc3)CC2)c1` was tested. Which Activity did it give?
**A.** inactive

Biological target: Mu-type opioid receptor (Mus musculus) (UniProt P42866)
Experiment: Partial agonist activity at Rluc8 fused mouse MOR transfected in HEK293T cells assessed as Nb33 recruitment at 10 uM using coelenterazine as substrate incubated for 40 mins by BRET assay relative to control
Type: functional, cell-based
Conditions: not given
Outline: as §1

**Q.** With `CN(C)C(=O)C(CCN1C[C@H](F)C[C@H]1C(=O)NCCCCN1CCN(c2nsc3ccccc23)CC1)(c1ccccc1)c1ccccc1` as the compound, how does the Emax read?
**A.** inactive

**Q.** With `CCc1cc(Cl)c(OC)c(N2CCN(C[C@@H]3C[C@@H](O)CN3CCC(C(=O)N(C)C)(c3ccccc3)c3ccccc3)CC2)c1` as the compound, how does the Emax read?
**A.** inactive

Biological target: Mu-type opioid receptor (Mus musculus) (UniProt P42866)
Experiment: (§2) Partial agonist activity at SNAP-tagged mouse MOR transfected in HEK293T cells coexpressing wild type Galpha-i2, venus-tagged Gbeta-1 (156 to 239 residues), venus-tagged Ggamma2 (1 to 155 residues) and Rluc8 fused masGRK3ct assessed as Galpha-i2 activation using coelenterazine as substrate incubated for 40 mins by BRET based GPA assay
Type: functional, cell-based
Conditions: not given
Outline: as §1

**Q.** How did the Activity turn out when `CN(C)C(=O)C(CCN1C[C@H](F)C[C@H]1C(=O)NCCCCN1CCN(c2nsc3ccccc23)CC1)(c1ccccc1)c1ccccc1` was run?
**A.** inactive

Biological target: Mu-type opioid receptor (Mus musculus, UniProt P42866)
Sequence (P42866 whole entry): as the sequence (P42866 whole entry, the tested form may be a part) above
Experiment: as §2
Type: functional, cell-based
Conditions: not given
Outline: as §1

**Q.** `CN(C)C(=O)C(CCN1C[C@H](O)C[C@H]1C(=O)NCCCCN1CCN(c2cccc(Cl)c2Cl)CC1)(c1ccccc1)c1ccccc1` was tested. Which EC50 did it give?
**A.** 1810 nM

**Q.** `CCc1cc(Cl)c(OC)c(N2CCN(C[C@@H]3C[C@@H](O)CN3CCC(C(=O)N(C)C)(c3ccccc3)c3ccccc3)CC2)c1` was tested. Which EC50 did it give?
**A.** 3310 nM

Biological target: Mu-type opioid receptor (Mus musculus) (UniProt P42866)
Experiment: as §2, with “activation at 10 uM” for “activation”, “assay relative to control” for “assay”
Type: functional, cell-based
Conditions: not given
Outline: as §1

**Q.** For `CN(C)C(=O)C(CCN1C[C@H](F)C[C@H]1C(=O)NCCCCN1CCN(c2nsc3ccccc23)CC1)(c1ccccc1)c1ccccc1`, which Activity is on record?
**A.** inactive

Same assay, conditions: filed as partial agonist

**Q.** Which Emax does the source give for `CCc1cc(Cl)c(OC)c(N2CCN(C[C@@H]3C[C@@H](O)CN3CCC(C(=O)N(C)C)(c3ccccc3)c3ccccc3)CC2)c1` here?
**A.** 86.1%

Biological target: Mu-type opioid receptor (Mus musculus) (UniProt P42866)
Experiment: Partial agonist activity at Rluc8 fused mouse MOR transfected in HEK293T cells coexpressing wild type GRK2 assessed as arrestin-3 recruitment using coelenterazine as substrate incubated for 40 mins by BRET assay
Type: functional, cell-based
Conditions: not given
Outline: as §1

**Q.** For `CN(C)C(=O)C(CCN1C[C@H](F)C[C@H]1C(=O)NCCCCN1CCN(c2nsc3ccccc23)CC1)(c1ccccc1)c1ccccc1`, which Activity is on record?
**A.** inactive

**Q.** For `CCc1cc(Cl)c(OC)c(N2CCN(C[C@@H]3C[C@@H](O)CN3CCC(C(=O)N(C)C)(c3ccccc3)c3ccccc3)CC2)c1`, which Activity is on record?
**A.** inactive

Biological target: Mu-type opioid receptor (Mus musculus) (UniProt P42866)
Experiment: Partial agonist activity at Rluc8 fused mouse MOR transfected in HEK293T cells coexpressing wild type GRK2 assessed as arrestin-3 recruitment at 10 uM using coelenterazine as substrate incubated for 40 mins by BRET assay relative to control
Type: functional, cell-based
Conditions: not given
Outline: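 HEK293T cells transiently transfected with BRET sensors (DNA:PEI 1:6), plated into poly-D-lysine plates and assayed 48 h post-transfection. Cells washed and held in D-PBS 30 min at 37 °C. Coelenterazine h 5 μM final; ligands 10 μM to 0.01 nM. […] At least three independent experiments in duplicate.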

**Q.** `CN(C)C(=O)C(CCN1C[C@H](F)C[C@H]1C(=O)NCCCCN1CCN(c2nsc3ccccc23)CC1)(c1ccccc1)c1ccccc1` was tested. Which Activity did it give?
**A.** inactive

**Q.** With `CCc1cc(Cl)c(OC)c(N2CCN(C[C@@H]3C[C@@H](O)CN3CCC(C(=O)N(C)C)(c3ccccc3)c3ccccc3)CC2)c1` as the compound, how does the Activity read?
**A.** inactive

Biological target: T1, D(3) dopamine receptor
Experiment: as §2, with “human D3R receptor” for “mouse MOR”, “Galpha-oA,” for “Galpha-i2,”, “Galpha-oA” for “Galpha-i2”
Type: functional, cell-based
Conditions: not given

**Q.** For `CCc1cc(Cl)c(OC)c(N2CCN(C[C@@H]3C[C@@H](O)CN3CCC(C(=O)N(C)C)(c3ccccc3)c3ccccc3)CC2)c1`, which EC50 is on record?
**A.** 25.4 nM

Biological target: T1, D(3) dopamine receptor
Experiment: as §2, with “Antagonist” for “Partial agonist”, “human D3R receptor” for “mouse MOR”, “Galpha-oA,” for “Galpha-i2,”, “Galpha-oA” for “Galpha-i2”, “mins in presence of quinpirole” for “mins”
Type: functional, cell-based
Conditions: not given

**Q.** What does the source list for `CN(C)C(=O)C(CCN1C[C@H](F)C[C@H]1C(=O)NCCCCN1CCN(c2nsc3ccccc23)CC1)(c1ccccc1)c1ccccc1`?
**A.** EC50: 90.9 nM; IC50: 91.2 nM

**Q.** With `CCc1cc(Cl)c(OC)c(N2CCN(C[C@@H]3C[C@@H](O)CN3CCC(C(=O)N(C)C)(c3ccccc3)c3ccccc3)CC2)c1` as the compound, how does the IC50 read?
**A.** 2950 nM

Same assay, conditions: hek293t

**Q.** How did the EC50 turn out when `CCc1cc(Cl)c(OC)c(N2CCN(C[C@@H]3C[C@@H](O)CN3CCC(C(=O)N(C)C)(c3ccccc3)c3ccccc3)CC2)c1` was run?
**A.** 2960 nM
